Each structure is given as a SMILES string.

Holding throughout (format): functional
In one experiment the test system is SJSA-1. As to the kind of experiment: Cytotoxicity against human SJSA1 cells assessed as cell viability at 10 uM after 24 hrs by MTT assay relative to control. Particulars: SJSA-1, 24 h, read-out: Activity. In a few lines: (§1)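 Adherent lines in DMEM plus 10% FBS and penicillin-streptomycin, 37 °C, 5% CO2, lifted with Accutase. Seeded at 500–10,000 cells/well and rested 15 h. Compounds from 10 mM DMSO stocks dosed at 10 µM final, 1% DMSO final, n = 5, for 24 h. Medium then swapped for 1 mg/ml MTT in phenol-red-free medium for 3 h at 37 °C. Formazan dissolved in DMSO, OD read at 550 nm. Viability normalised to 1% DMSO vehicle control.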

Experiment [1] has as its system HCT-116. As to the kind of experiment: Cytotoxicity against human HCT116 cells assessed as cell viability at 10 uM after 24 hrs by MTT assay relative to control. Particulars: HCT-116, 24 h, read-out: Activity. In short, it runs like this:
as §1
For orientation: Formazan colour is commonly taken as a measure of viable cells.

In experiment [2] the test system is JeKo-1. As to the kind of experiment: Cytotoxicity against human JeKo1 cells assessed as cell viability at 2 uM after 24 hrs by MTT assay relative to control. Particulars: JeKo-1, 24 h, read-out: Activity. In a few lines:
(§2)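 Suspension lines grown in α-MEM plus 10% FBS and penicillin-streptomycin, 37 °C, 5% CO2. Seeded at 30,000 cells/well in phenol-red-free α-MEM and rested 15 h. Exposed to 10 µM, or 2 µM in the lower-dose repeat, at 1% DMSO final for 24 h. 5 mg/ml MTT added directly for 3 h at 37 °C. Plates spun, formazan dissolved in DMSO, OD read at 550 nm. Viability relative to vehicle.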

In experiment [3] the test system is JeKo-1. As to the kind of experiment: Cytotoxicity against human JeKo1 cells assessed as cell viability at 10 uM after 24 hrs by MTT assay relative to control. Particulars: JeKo-1, 24 h, read-out: Activity. In a few lines:
as §2

A further experiment deals with SK-N-MC. As to the kind of experiment: Cytotoxicity against human SK-N-MC cells assessed as cell viability at 10 uM after 24 hrs by MTT assay relative to control. Particulars: read-out: Activity. In short, it runs like this: as §1
The subject of the next experiment is MDA-MB-231. As to the kind of experiment: Cytotoxicity against human MDA-MB-231 cells assessed as cell viability at 10 uM after 24 hrs by MTT assay relative to control. Particulars: MDA-MB-231, 24 h, read-out: Activity. In short, it runs like this:
as §1

Another experiment concerns PC-3. Nature of the experiment: Cytotoxicity against human PC3 cells assessed as cell viability at 10 uM after 24 hrs by MTT assay relative to control. Particulars: PC-3, 24 h, read-out: Activity. In a few lines: as §1
The subject of experiment [4] is Jurkat. Nature of the experiment: Cytotoxicity against human Jurkat cells assessed as cell viability at 10 uM after 24 hrs by MTT assay relative to control. The note with it: read-out: Activity. In a few lines: as §2
A further experiment deals with HeLa. Nature of the experiment: Cytotoxicity against human HeLa cells assessed as cell viability at 10 uM after 24 hrs by MTT assay relative to control. The note with it: read-out: Activity. In a few lines:
as §1

Experiment [5] deals with HCT-116. Nature of the experiment: Cytotoxicity against human HCT116 cells assessed as cell viability after 24 hrs by MTT assay. The note with it: HCT-116, 24 h, read-out: LC50 (the source's name). In a few lines:
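Adherent cells grown in DMEM with 10% FBS and penicillin-streptomycin, dissociated with Accutase, seeded at 500–10,000 cells/well and held 15 h before treatment. Compounds diluted from 10 mM DMSO stocks, final 1% DMSO, for 24 h at 37 °C, 5% CO2. Medium replaced with 1 mg/ml MTT for 3 h, formazan dissolved in DMSO, OD 550 nm. LC50 from dose-response curves normalized to 1% DMSO vehicle.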

The next experiment relates to SK-MEL-2. Nature of the experiment: Cytotoxicity against human SK-MEL-2 cells assessed as cell viability at 10 uM after 24 hrs by MTT assay relative to control. The note with it: SK-MEL-2, 24 h, read-out: Activity. In short, it runs like this: as §1
A further experiment relates to A549. As to the kind of experiment: Cytotoxicity against human A549 cells assessed as cell viability at 10 uM after 24 hrs by MTT assay relative to control. The note with it: A549, 24 h, read-out: Activity. In a few lines: as §1
Experiment [6] deals with Jurkat. As to the kind of experiment: Cytotoxicity against human Jurkat cells assessed as cell viability at 2 uM after 24 hrs by MTT assay relative to control. Particulars: read-out: Activity. In a few lines:
as §2

With `C=C1C(=O)O[C@@H]2[C@H]3O[C@]3(C)CC/C=C(/C)[C@@H](OC(=O)Nc3ccc(F)cc3F)C[C@@H]12`, the viability at 10 µM with SJSA-1 was 100%; in the experiment on HCT-116 [1], 17.6%; in the experiment on JeKo-1 [3] it was -2.6%; with SK-N-MC it was 91.3%; with MDA-MB-231, 96.4%; in the experiment on PC-3, 82.8%. In addition, the viability at 10 µM worked out at 0% in the experiment on Jurkat [4], 76.3% in the experiment on HeLa, 85.8% in the experiment on SK-MEL-2 and 68.9% in the experiment on A549. In addition, the viability at 2 µM with JeKo-1 [2] is 80.4%; in the experiment with Jurkat [6], 85.8%. Moreover, the CC50 with HCT-116 [5] is 11.8 µM.
As for `C=C1C(=O)O[C@@H]2[C@H]3O[C@]3(C)CC/C=C(/COC(=O)c3coc(-c4ccc(Br)cc4)c3)CC[C@@H]12`, the viability at 10 µM came out at 47.7% with SJSA-1; 11.8% in the experiment with HCT-116 [1]; 7.4% in the experiment on JeKo-1 [3]; 66.1% in the experiment with SK-N-MC; 91% in the experiment on MDA-MB-231; 65.9% with PC-3. Further, the viability at 10 µM with Jurkat [4] is 0%; in the experiment on HeLa, 57.6%; with SK-MEL-2, 78.8%; with A549, 74.8%. The viability at 2 µM with JeKo-1 [2] was determined as 100%; in the experiment with Jurkat [6], 89%. For the same compound, the CC50 with HCT-116 [5] came to 11.8 µM.
In the case of `C=C1C(=O)O[C@@H]2[C@H]3O[C@]3(C)CC/C=C(/C)[C@@H](OC(=O)c3cc(-c4ccc(Cl)cc4)on3)C[C@@H]12`, the viability at 10 µM in the experiment with SJSA-1 is 92.7%; with HCT-116 [1], 14.2%; with JeKo-1 [3], -2.7%; in the experiment on SK-N-MC it was 70.7%; in the experiment on MDA-MB-231, 84.7%; with PC-3, 71.7%. Also, the viability at 10 µM in the experiment with Jurkat [4] was determined as 0%; in the experiment on HeLa, 63.5%; with SK-MEL-2, 85.8%; with A549, 98.4%. In addition, the viability at 2 µM stood at 96.9% with JeKo-1 [2] and 95.7% with Jurkat [6]. Also, the CC50 with HCT-116 [5] amounted to 8.3 µM.
In the case of `C=C1C(=O)O[C@@H]2[C@H]3O[C@]3(C)CC/C=C(/COC(C(=O)OCC)c3ccc(C(F)(F)F)cc3)CC[C@@H]12` (stereo not given in full), the viability at 10 µM in the experiment on SJSA-1 is 100%; with HCT-116 [1], 77.5%; in the experiment on JeKo-1 [3] it was 26.4%; in the experiment with SK-N-MC it was 96.9%; with MDA-MB-231 it was 96.3%; in the experiment on PC-3, 87.2%. The viability at 10 µM in the experiment with Jurkat [4] came to 29.3%; in the experiment on HeLa, 89.6%; in the experiment on SK-MEL-2, 89.8%; in the experiment with A549, 74.8%. Further, the results for the viability at 2 µM in the experiment with JeKo-1 [2] and in the experiment with Jurkat [6] were 89.3% and 90.2%, respectively.
Turning to `C=C1C(=O)O[C@@H]2[C@H]3O[C@]3(C)CC/C=C(/COCc3ccc(C(F)(F)F)cc3)CC[C@@H]12`, the viability at 10 µM is 100% in the experiment with SJSA-1; 82.9% in the experiment with HCT-116 [1]; 18.2% in the experiment with JeKo-1 [3]; 93.6% in the experiment on SK-N-MC; 100% with MDA-MB-231; 89.3% in the experiment with PC-3. In addition, the viability at 10 µM in the experiment on Jurkat [4] turned out to be 21.8%; in the experiment on HeLa it was 72.5%; in the experiment on SK-MEL-2 it was 79.6%; with A549, 87.7%. The viability at 2 µM in the experiment with JeKo-1 [2] was 97.3%; with Jurkat [6], 100%.
`C=C1C(=O)O[C@@H]2[C@H]3O[C@]3(C)CC/C=C(/C)[C@@H](OC(=O)Nc3ccc([N+](=O)[O-])cc3)C[C@@H]12`: the viability at 10 µM with SJSA-1 was 100%; in the experiment with HCT-116 [1], 38%; in the experiment on JeKo-1 [3] it was 0%; in the experiment with SK-N-MC, 92.4%; in the experiment on MDA-MB-231 it was 98.6%; with PC-3, 94.1%. For the same compound, the viability at 10 µM was found to be 0.2% in the experiment on Jurkat [4], 78% with HeLa, 75.2% in the experiment with SK-MEL-2 and 83.3% with A549. Besides, the viability at 2 µM with JeKo-1 [2] amounted to 84.1%; in the experiment with Jurkat [6], 78.9%.
For `C=C1C(=O)O[C@@H]2[C@H]3O[C@]3(C)CC/C=C(/COc3coc(-c4ccc(Br)cc4)c3)CC[C@@H]12`, the viability at 10 µM in the experiment on SJSA-1 is 93.7%; with HCT-116 [1], 26.4%; in the experiment with JeKo-1 [3] it was -2%; with SK-N-MC it was 90.9%; in the experiment on MDA-MB-231 it was 87.1%; with PC-3 it was 97.1%. The viability at 10 µM in the experiment with Jurkat [4] turned out to be 0%; in the experiment on HeLa, 59.2%; in the experiment on SK-MEL-2, 103%; in the experiment with A549, 95.2%. The figures for the viability at 2 µM in the experiment with JeKo-1 [2] and in the experiment with Jurkat [6] were 98.8% and 87.6%, respectively.
`C=C1C(=O)O[C@@H]2[C@H]3O[C@]3(C)CC/C=C(/C)[C@@H](OC(=O)Nc3cccc4ccccc34)C[C@@H]12`: the viability at 10 µM in the experiment with SJSA-1 came to 100%; in the experiment on HCT-116 [1], 100%; with JeKo-1 [3], 75.7%; in the experiment on SK-N-MC, 96.8%; with MDA-MB-231, 100%; with PC-3, 83.4%. The viability at 10 µM with Jurkat [4] came to 84%; in the experiment on HeLa it was 88.8%; in the experiment with SK-MEL-2, 98.7%; in the experiment on A549, 95.8%. Also, the viability at 2 µM was 97.6% in the experiment with JeKo-1 [2] and 93.3% in the experiment with Jurkat [6].
Consider `C=C1C(=O)O[C@@H]2[C@H]3O[C@]3(C)CC/C=C(/COC(=O)c3ccc(C(F)(F)F)cc3)CC[C@@H]12`, for which the viability at 10 µM with SJSA-1 is 73.6%; in the experiment on HCT-116 [1], 27.3%; with JeKo-1 [3], -1.6%; in the experiment on SK-N-MC, 67.8%; in the experiment with MDA-MB-231, 75.5%; with PC-3, 69.3%. For the same compound, the viability at 10 µM with Jurkat [4] was 0%; in the experiment on HeLa, 63.9%; in the experiment with SK-MEL-2 it was 85.4%; in the experiment with A549 it was 94.1%. The viability at 2 µM in the experiment with JeKo-1 [2] was 95.9%; in the experiment on Jurkat [6], 92.4%.
With `C=C1C(=O)O[C@@H]2[C@H]3O[C@]3(C)CC/C=C(/C)[C@@H](OC(=O)c3cccs3)C[C@@H]12`, the viability at 10 µM with SJSA-1 was found to be 98.3%; in the experiment with HCT-116 [1] it was 29.4%; in the experiment on JeKo-1 [3] it was 12.9%; in the experiment on SK-N-MC it was 98.2%; with MDA-MB-231, 97.6%; in the experiment on PC-3 it was 93%. In addition, the viability at 10 µM in the experiment with Jurkat [4] was found to be 15.4%; in the experiment on HeLa, 87.5%; with SK-MEL-2 it was 94.7%; in the experiment on A549, 102%. Further, the viability at 2 µM with JeKo-1 [2] worked out at 98.1%; in the experiment on Jurkat [6], 94%.
Turning to `C=C1C(=O)O[C@@H]2[C@H]3O[C@]3(C)CC/C=C(/COC(=O)Nc3ccccc3)CC[C@@H]12`, the viability at 10 µM in the experiment on SJSA-1 came to 100%; with HCT-116 [1] it was 45.9%; with JeKo-1 [3], 16.6%; with SK-N-MC, 102%; in the experiment on MDA-MB-231, 97.1%; in the experiment on PC-3 it was 85.3%. In addition, the viability at 10 µM turned out to be 0% with Jurkat [4], 74.2% in the experiment with HeLa, 80.5% in the experiment on SK-MEL-2 and 60.3% in the experiment with A549. The viability at 2 µM in the experiment with JeKo-1 [2] is 100%; with Jurkat [6], 89.2%.

The record behind these values is ChEMBL document CHEMBL4219033, “Anticancer activity profiling of parthenolide analogs generated via P450-mediated chemoenzymatic synthesis” (2018).
